A selection: hits, their analogues and other compounds. The true share with any hit is near 2.3%.
PLC-gamma1 inh = inhibitors of human phospholipase C gamma1; P19174; 370,000 tested, 0.84% active; purified PLC-gamma1, fluorogenic substrate, fluorescence; inhibition, % at 12.2 µM; AID 720700
PLCb3 inh = inhibitors of human phospholipase C beta3. Q01970. Purified PLC-beta3, fluorogenic substrate, fluorescence. inhibition, % at 12.2 µM. 370,000 tested, 0.18% active. AID 720704; in the data active = inhibition above about 11%
ADAM10 inh = inhibitors of human ADAM10; O14672; recombinant ADAM10, EDANS/DABCYL FRET peptide cleavage, 3 h; inhibition, % at 7 µM; 370,000 tested, 0.62% active; AID 720582;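 active = inhibition above a per-campaign cutoff equal to the mean of compounds falling between control-based bounds plus 3 SD, cut at about 20% in these data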
ADAM17 inh = inhibits human ADAM17. recombinant ADAM17, EDANS/DABCYL FRET peptide cleavage. inhibition, % at 6.95 µM. 370,000 tested, 0.83% active. AID 720648;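 active = inhibition above the mean of compounds lying between control limits plus 3 SD, set per campaign, cut at about 8.5% in these data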
Target sequence (P78536 215-824 limits assumed): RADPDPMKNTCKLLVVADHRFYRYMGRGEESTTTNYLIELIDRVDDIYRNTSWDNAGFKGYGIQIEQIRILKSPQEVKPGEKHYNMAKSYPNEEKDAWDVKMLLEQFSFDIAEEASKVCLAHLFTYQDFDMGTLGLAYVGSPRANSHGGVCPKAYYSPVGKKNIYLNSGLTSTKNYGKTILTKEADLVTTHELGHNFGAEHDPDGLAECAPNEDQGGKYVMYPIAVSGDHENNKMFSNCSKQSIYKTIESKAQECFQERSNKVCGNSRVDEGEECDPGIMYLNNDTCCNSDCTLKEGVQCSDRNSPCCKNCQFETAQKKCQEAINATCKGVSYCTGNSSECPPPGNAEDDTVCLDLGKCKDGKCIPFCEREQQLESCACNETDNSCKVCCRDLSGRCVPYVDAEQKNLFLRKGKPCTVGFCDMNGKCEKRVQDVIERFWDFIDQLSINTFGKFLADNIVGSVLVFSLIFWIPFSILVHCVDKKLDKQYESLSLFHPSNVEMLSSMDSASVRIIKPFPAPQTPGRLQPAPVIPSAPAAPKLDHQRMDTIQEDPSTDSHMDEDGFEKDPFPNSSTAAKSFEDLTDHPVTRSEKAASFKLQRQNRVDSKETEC
TbMetRS inhib = blocks T. brucei methionyl-tRNA synthetase activity; inhibition, % at 11.9 µM; 360,000 tested, 0.4% active; AID 624268; purified T. brucei MetRS, ATP depletion, Kinase-Glo luminescence;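 active = inhibition above a per-plate cutoff of the control wells' mean inhibition plus 3 SD, cut at about 5.5% in these data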
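Test system: purified T. brucei MetRS enzyme. Also added: ATP, methionine and E. coli bulk tRNA substrates. Compound: 11.9 µM single point. Schedule: 15 min enzyme-compound preincubation, 2 h reaction, 10 min detection, 25 °C. Signal: luciferase luminescence of residual ATP, Kinase-Glo. Evaluation: percent inhibition versus plate control medians. Controls: DMSO wells, low control.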
PLCg1 ctr = inhibits human PLC-gamma1 in PLC-beta3 counter-screen. purified PLC-gamma1, fluorogenic substrate, fluorescence. shares compounds with PLC-gamma1 inh. AID 743258. inhibition, % at 12.3 µM. 3,300 tested, 3.1% active
PLCb3 confirm = confirmation of human PLC-beta3 inhibitors; shares compounds with PLC-gamma1 inh; purified PLC-beta3, fluorogenic substrate fluorescence; inhibition, % at 12.3 µM; 3,300 tested, 1% active; AID 743261; in the data active = inhibition above about 11%
A number is an active result; i = inactive; nt = no result given. Rule as the data show it, unless noted: active = inhibition above about 9.5%; inactive = the rest.

SMILES | PLC-gamma1 inh | PLCb3 inh | ADAM10 inh | ADAM17 inh | TbMetRS inhib | PLCg1 ctr | PLCb3 confirm
COc1cc(O)c(C(=O)O)c(CCc2ccccc2)c1 | i | i | i | i | i | nt | nt
Cc1ccc2c(CN3CCCCC3)cc(=O)oc2c1C | i | i | i | i | i | nt | nt
COc1ccc(/C=C/C(=O)O)cc1S(=O)(=O)N1CCc2ccccc2C1 | i | i | i | i | i | nt | nt
CCC(=O)c1ccc(OCC(O)CN2CCN(S(=O)(=O)N3CCCCC3)CC2)cc1 (stereo unspecified) | 9.6 | i | i | i | i | i | i
CCCCOc1ccc(C(=O)NC2CCCCN(Cc3cccc(C(F)(F)F)c3)C2=O)cc1 (stereo unspecified) | 10 | i | i | i | nt | i | i
COc1ccccc1NC(=O)COC(=O)C1=NN(c2ccccc2)C(=O)CC1 | i | i | i | i | i | nt | nt
Cc1cccc(C)c1N=C1SC(CC(=O)Nc2c(C)cccc2C)C(=O)N1CCc1ccccn1 (stereo unspecified) | i | i | i | i | i | nt | nt
O=C(N/N=C/c1c(F)c(F)c(F)c(F)c1F)c1cc(-c2ccccc2)nc2ccccc12 | 13.7 | i | i | i | i | i | i
O=C(Nc1ccc(C(F)(F)F)cc1)C1CCN(S(=O)(=O)c2ccc(N3CCCC3=O)cc2)CC1 | i | i | i | i | i | nt | nt
O=C1C=C(O)c2c(O)cc(O)c(O)c2C1=O | 31 | 15 | i | i | i | i | i
O=C(CN1CCN(C(=O)c2ccccc2)CC1)Nc1ccc(Br)cn1 | 12 | i | i | i | i | i | i
COC(=O)[C@]12CCCCC=C1N(Cc1ccccc1)C(=O)[C@H](CC(=O)NCc1ccccc1)C2 | i | i | i | i | i | nt | nt
N#C/C(=C\c1cc(O)c(O)c(O)c1)C(N)=O | 18 | i | i | i | i | i | i
Nc1[nH]c(C(=O)c2ccccc2)c(-c2ccncc2)c1C(=O)NC1CC1 | 10 | i | i | i | i | i | i
CCOC(=O)[C@@]12CCC3=C1N(CCC3)C(=O)[C@H](CC(=O)N1CCCC1)C2 | i | i | i | i | nt | nt | nt
Cc1ccccc1CNC1CCCCC1 | i | 12 | i | i | i | i | i
O=S(=O)(NC1CCCCC1N1CCOCC1)c1ccc(Cl)cc1 (stereo unspecified) | 11.7 | i | i | i | i | i | i
O=C(CSc1nnc(-c2ccc(Br)cc2)n1C1CCCCC1)N1CCCC1 | 16 | i | i | i | i | i | i
COc1ccc(-n2c(COc3ccccc3)nnc2SCC(=O)Nc2ccc(OCc3ccccc3)cc2)cc1 | 9.6 | i | i | i | nt | i | i
COc1nc(NCc2ccco2)nc(N2CCC(C)CC2)n1 | i | i | i | i | i | nt | nt
CCOc1ccccc1C(=O)N(Cc1cccs1)C1CCS(=O)(=O)C1 (stereo unspecified) | i | i | i | i | i | nt | nt
COc1ccc(OCC(=O)NCCC2=CCCCC2)c([N+](=O)[O-])c1 | 10.1 | i | i | i | i | i | i
COc1ccc(OCCCC(=O)NCc2ccco2)cc1 | 15 | i | i | i | i | i | i
CS(=O)(=O)N1CCN(CC2CC3C=CC2C3)CC1 (stereo unspecified) | 10.0 | i | i | i | i | i | i
COc1ccc(OCCCC(=O)Nc2cccc(SC)c2)cc1 | i | i | i | i | i | nt | nt
SMILES | PLC-gamma1 inh | PLCb3 inh | ADAM10 inh | ADAM17 inh | TbMetRS inhib | PLCg1 ctr | PLCb3 confirm
O=C(CCc1n[nH]c(=O)[nH]c1=O)N1CCOCC1 | i | 11 | i | i | i | i | i
COC(=O)c1scc(C)c1-n1ccc(C(=O)C(=O)N(C)C)c1 | i | 13 | i | i | i | i | i
CSC[C@H]1CN(c2ccc(Br)cc2)C(=O)[C@@H]1CC(=O)Nc1ccccc1 | i | i | i | i | i | nt | nt
CSc1cccc(NC(=S)N(CCCN2CCCC2)Cc2cccs2)c1 | 13 | i | i | i | i | i | i
CC(=O)c1ccc(NC(=O)NC2CCCCN(Cc3cccc(Cl)c3)C2=O)cc1 (stereo unspecified) | 11 | i | i | i | nt | i | i
COC(=O)[C@]12C[C@H](CC(=O)N3CCCCC3)C(=O)N(CCC3=CCCCC3)C1=C[C@H](C1CCCC1)O[C@@H]2C | 11 | i | i | i | nt | i | i
O=C(CCS(=O)(=O)c1ccccc1)Nc1nc2c(s1)COc1ccccc1-2 | i | i | i | i | i | nt | nt
COc1cccc(CNCCO)c1OCc1ccccc1Cl | 11 | i | i | i | i | i | i
Cc1ccc(C(=O)CSc2nnnn2-c2ccccc2)o1 | 11 | i | i | i | i | i | i
O=C(O)CCSc1nnc(COc2ccc([N+](=O)[O-])cc2)n1-c1ccccc1 | 11 | i | i | i | i | i | i
CCOc1ccc(NC(=O)CN(C)C(=O)c2ccc(C)o2)cc1OCC | 15.0 | i | i | i | i | i | i
CN(C(=S)NC(=O)C1CC1)c1ccc(O)cc1 | i | i | i | i | i | nt | nt
Cc1ccc(S(=O)(=O)N2CCCC2C(=O)N2CCc3ccccc3C2)cc1 (stereo unspecified) | i | i | i | i | nt | nt | nt
CCCCCCCOC(=O)C[N+](C)(C)CCOC1CC2CCC1(C)C2(C)C (stereo unspecified) | 9.9 | i | i | i | i | i | i
c1ccc(-c2nc(NC3CC3)nc(-n3ccnc3)n2)cc1 | i | i | i | i | i | nt | nt
Cc1ccc(/C=C/C(=O)O)cc1S(=O)(=O)Nc1ccc(C(=O)O)cc1 | i | i | i | i | i | nt | nt
CCOC(=O)[C@H]1[C@H]2COc3cc(OC)ccc3[C@@H]2N2C(=O)c3cc(OC)c(OC)cc3NC(=O)[C@@]12C | i | i | i | i | i | nt | nt
COc1ccc(NC(=O)CSc2nnnn2-c2ccc(OC)cc2)cc1 | 11 | i | i | i | i | i | i
COc1ccc(CCNC(=O)c2cc3ccc(Cl)cc3nc2N)cc1 | nt | nt | nt | nt | i | nt | nt
O=C(CN(Cc1ccccc1)S(=O)(=O)c1ccc(S(=O)(=O)N2CCOCC2)cc1)Nc1ccccc1 | i | i | i | i | i | nt | nt
COc1ccc(NS(=O)(=O)c2ccc(SC)cc2)cc1 | 12 | i | i | i | i | i | i
Cc1cccc(NC2=CC(=O)CC(C)(C)C2)c1C | 9.8 | i | i | i | i | i | i
O=C(NCc1ccccc1)C1=C[C@H](c2ccc(C(F)(F)F)cc2)C[C@H](OCCCCO)O1 | i | i | i | i | i | nt | nt
Cc1cc(C)n(-c2nc3ccccc3c(=O)n2OC2CCCCC2)n1 | i | 15 | i | i | i | i | i
Cc1ccc(/C=C/C(=O)O)cc1S(=O)(=O)Nc1ccccc1C(=O)O | 11 | i | i | i | i | i | i

From PubChem BioAssay
